Assay results from ChEMBL document CHEMBL5032510, “Identification of Novel Fused Heteroaromatics-Based MALT1 Inhibitors by High-Throughput Screening to Treat B Cell Lymphoma” (J Med Chem, 2021).
Activity calls are given as the source filed them. The rule behind the calls is not given here.

Experiments:
[1] = target: T1, Mucosa-associated lymphoid tissue lymphoma translocation protein 1 (Homo sapiens, UniProt Q9UDY8); assay: Inhibition of N-terminal his-tagged GCN4 leucine zipper fused human MALT1 […] expressed in Escherichia coli using Ac-LVSR-AMC as substrate by HTS assay
T1 sequence (Q9UDY8 whole entry): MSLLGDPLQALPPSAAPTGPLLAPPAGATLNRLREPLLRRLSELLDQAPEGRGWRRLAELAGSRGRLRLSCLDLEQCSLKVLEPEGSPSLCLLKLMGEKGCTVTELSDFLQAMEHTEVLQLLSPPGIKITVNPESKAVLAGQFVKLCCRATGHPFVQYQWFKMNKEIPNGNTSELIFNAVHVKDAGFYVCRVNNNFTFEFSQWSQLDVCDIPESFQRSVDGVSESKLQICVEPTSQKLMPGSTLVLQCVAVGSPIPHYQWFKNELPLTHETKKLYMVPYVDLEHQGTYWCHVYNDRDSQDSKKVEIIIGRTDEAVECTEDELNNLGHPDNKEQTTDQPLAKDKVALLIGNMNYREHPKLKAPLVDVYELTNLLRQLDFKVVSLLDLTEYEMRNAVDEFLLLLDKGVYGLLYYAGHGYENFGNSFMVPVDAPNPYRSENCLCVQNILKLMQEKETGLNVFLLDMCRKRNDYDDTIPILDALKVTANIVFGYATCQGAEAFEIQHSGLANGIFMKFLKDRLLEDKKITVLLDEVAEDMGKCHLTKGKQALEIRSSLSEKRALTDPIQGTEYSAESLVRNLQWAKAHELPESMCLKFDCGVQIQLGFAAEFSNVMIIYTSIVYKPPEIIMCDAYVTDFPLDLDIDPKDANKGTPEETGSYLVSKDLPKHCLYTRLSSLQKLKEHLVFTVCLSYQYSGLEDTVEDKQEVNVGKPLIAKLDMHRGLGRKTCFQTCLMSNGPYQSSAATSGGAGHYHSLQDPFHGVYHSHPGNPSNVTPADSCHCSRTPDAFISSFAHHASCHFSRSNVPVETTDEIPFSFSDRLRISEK

OCI-Ly1 = assay: Antiproliferative activity against human OCI-Ly1 cells assessed as inhibition of cell growth incubated for 72 hrs by Celltiter-Glo luminescent assay; type: functional
How it was run: (§1)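 Exponentially growing cells were seeded at 1 × 10⁴ per 100 μL. HBL-1 and TMD8 were kept in RPMI with 10% FBS, 2 mM glutamine and 10 mM HEPES; OCI-LY1 in Iscove's medium with 20% FBS; all at 37 °C and 5% CO2. Cells were exposed to DMSO or 2-fold serial dilutions from 100 μM for 72 h, in triplicate on one plate. CellTiter-Glo luminescence was read after 1 h. Growth inhibition was calculated against control, accounting for initial cell number, and GI50 was fitted.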

TMD8 = assay: Antiproliferative activity against human TMD8 cells assessed as inhibition of cell growth incubated for 72 hrs by Celltiter-Glo luminescent assay; type: functional; how it was run: as §1
[2] = Antiproliferative activity against human HBL1 cells assessed as inhibition of cell growth incubated for 72 hrs by Celltiter-Glo luminescent assay; type: functional; how it was run: as §1

O=C(Nc1ccc(Cl)c(Cl)c1)c1sc(=S)n2c1[nH]c(=O)c1ccccc12
IC50 [1]: > 25 µM

Cc1ccccc1NC(=O)c1sc(=S)n2c1[nH]c(=O)c1ccc(Cl)cc12
IC50 [1]: 11 µM

COc1cc2c(=O)[nH]c3c(C(=O)Nc4cc(Cl)cc(Cl)c4)sc(=S)n3c2cc1OC
GI50 (OCI-Ly1): 14.2 µM | IC50 [1]: 14 µM | GI50 (TMD8): 6.3 µM | GI50 [2]: 2.2 µM

COC(=O)c1ccc2c(=O)[nH]c3c(C(=O)Nc4ccc([N+](=O)[O-])cc4)sc(=S)n3c2c1
IC50 [1]: 4.3 µM

CCOc1ccc(OCC)c(NC(=O)c2sc(=S)n3c2[nH]c(=O)c2ccc(Cl)cc23)c1
GI50 (OCI-Ly1): 25.6 µM | IC50 [1]: 4.7 µM | GI50 (TMD8): 12.1 µM | GI50 [2]: 12.1 µM

COc1ccc(OC)c(NC(=O)c2sc(=S)n3c2[nH]c(=O)c2ccccc23)c1
IC50 [1]: > 25 µM

Cc1ccc2c(c1)c(=O)[nH]c1c(C(=O)Nc3cc(Cl)ccc3C)sc(=S)n12
GI50 (OCI-Ly1): 23 µM | IC50 [1]: 3.4 µM | GI50 (TMD8): 8 µM | GI50 [2]: 14 µM

COc1ccc(OC)c(NC(=O)c2sc(=S)n3c2[nH]c(=O)c2ccc(F)cc23)c1
IC50 [1]: 17 µM

COc1ccc(OC)c(NC(=O)c2sc(=S)n3c2[nH]c(=O)c2cc(F)c(F)cc23)c1
IC50 [1]: 11.6 µM

O=C(NCc1ccccc1Cl)c1sc(=S)n2c1[nH]c(=O)c1cc(Cl)ccc12
Activity (OCI-Ly1): inactive | IC50 [1]: 5.3 µM | GI50 (TMD8): 33 µM | GI50 [2]: 25 µM

COc1ccc(OC)c(NC(=O)c2sc(=S)n3c2[nH]c(=O)c2ccc(OC)cc23)c1
IC50 [1]: > 25 µM

Cc1ccc(Cl)cc1NC(=O)c1sc(=S)n2c1[nH]c(=O)c1cc3c(cc12)OCO3
GI50 (OCI-Ly1): 48 µM | IC50 [1]: 3.6 µM | GI50 (TMD8): 12 µM | GI50 [2]: 32 µM

COC(=O)c1ccc2c(=O)[nH]c3c(C(=O)Nc4ccc(Cl)cc4)sc(=S)n3c2c1
GI50 (OCI-Ly1): 18.6 µM | IC50 [1]: 5.1 µM | GI50 (TMD8): 4.4 µM | GI50 [2]: 14.8 µM

COC(=O)c1ccc2c(=O)[nH]c3c(C(=O)Nc4ccc(Cl)c(Cl)c4)sc(=S)n3c2c1
IC50 [1]: 6.9 µM

COc1cccc(NC(=O)c2sc(=S)n3c2[nH]c(=O)c2ccccc23)c1
IC50 [1]: > 25 µM

CCc1ccccc1NC(=O)c1sc(=S)n2c1[nH]c(=O)c1ccc(Cl)cc12
IC50 [1]: 5.1 µM

COC(=O)c1ccc2c(=O)[nH]c3c(C(=O)Nc4cc(OC)ccc4OC)sc(=S)n3c2c1
GI50 (OCI-Ly1): 13.4 µM | IC50 [1]: 5.3 µM | GI50 (TMD8): 7 µM | GI50 [2]: 6.7 µM

CC(C)c1ccc(S(=O)(=O)Nc2ccc(N3CCC(Cc4ccccc4)CC3)cc2C(=O)O)cc1
IC50 [1]: 12.3 µM

COc1ccc(OC)c(NC(=O)c2sc(=S)n(-c3cccc(F)c3)c2NC(=O)CCl)c1
GI50 (OCI-Ly1): 12.1 µM | IC50 [1]: 3.8 µM | GI50 (TMD8): 1.5 µM | GI50 [2]: 1.6 µM

O=C(Nc1cccc(F)c1)c1sc(=S)n2c1[nH]c(=O)c1ccc(Cl)cc12
GI50 (OCI-Ly1): 12.4 µM | IC50 [1]: 5.53 µM | GI50 (TMD8): 16.8 µM | GI50 [2]: 16.8 µM

O=C(Nc1cc(Cl)cc(Cl)c1)c1sc(=S)n2c1[nH]c(=O)c1ccc(Cl)cc12
IC50 [1]: 7.4 µM

COc1ccc(NC(=O)c2sc(=S)n3c2[nH]c(=O)c2ccccc23)cc1
IC50 [1]: > 25 µM

O=C(Nc1ccc([N+](=O)[O-])cc1)c1sc(=S)n2c1[nH]c(=O)c1ccccc12
GI50 (OCI-Ly1): 21 µM | IC50 [1]: 6.7 µM | GI50 (TMD8): 4 µM | GI50 [2]: 14.3 µM

COC(=O)c1ccc2c(=O)[nH]c3c(C(=O)Nc4ccccc4C)sc(=S)n3c2c1
GI50 (OCI-Ly1): 15 µM | IC50 [1]: 14.5 µM | GI50 (TMD8): 15 µM | GI50 [2]: 13.1 µM

O=C(NCc1ccco1)c1sc(=S)n2c1[nH]c(=O)c1cc(Br)ccc12
GI50 (OCI-Ly1): 36.8 µM | IC50 [1]: 5.2 µM | GI50 (TMD8): 16.2 µM | GI50 [2]: 13.2 µM

O=C(Nc1cc(Cl)cc(Cl)c1)c1sc(=S)n2c1[nH]c(=O)c1cc(Br)ccc12
GI50 (OCI-Ly1): 20.2 µM | IC50 [1]: 3.3 µM | GI50 (TMD8): 3.9 µM | GI50 [2]: 18.4 µM

Cc1ccc(NC(=O)Nc2ccc3nc(N4CCN(C)CC4)cc(C)c3c2)cc1Cl
GI50 (OCI-Ly1): 11.2 µM | IC50 [1]: 16.6 µM | GI50 (TMD8): 5.56 µM | GI50 [2]: 5.56 µM

COC(=O)c1ccc2c(=O)[nH]c3c(C(=O)Nc4cc(Cl)cc(Cl)c4)sc(=S)n3c2c1
IC50 [1]: 2.5 µM

COc1ccccc1NC(=O)c1sc(=S)n2c1[nH]c(=O)c1cc(Cl)ccc12
GI50 (OCI-Ly1): 23 µM | IC50 [1]: 6.1 µM | GI50 (TMD8): 17 µM | GI50 [2]: 17 µM

O=C(Nc1cc(Cl)cc(Cl)c1)c1sc(=S)n2c1[nH]c(=O)c1ccccc12
GI50 (OCI-Ly1): 10 µM | IC50 [1]: 2.2 µM | GI50 (TMD8): 3.7 µM | GI50 [2]: 8 µM

CCc1ccccc1NC(=O)c1sc(=S)n2c1[nH]c(=O)c1cc(Br)ccc12
IC50 [1]: 4.4 µM

O=C(Nc1ccc([N+](=O)[O-])cc1)c1sc(=S)n2c1[nH]c(=O)c1ccc(Cl)cc12
IC50 [1]: 2.6 µM

COC(=O)c1ccc2c(=O)[nH]c3c(C(=O)Nc4ccc(-c5ccccc5)cc4)sc(=S)n3c2c1
GI50 (OCI-Ly1): 34 µM | IC50 [1]: 6.4 µM | GI50 (TMD8): 23 µM | GI50 [2]: 16 µM

COc1cccc(CNC(=O)c2sc(=S)n3c2[nH]c(=O)c2cc(Cl)ccc23)c1
IC50 [1]: 12.8 µM | GI50 (TMD8): 21.6 µM | GI50 [2]: 28.2 µM

COc1ccccc1NC(=O)c1sc(=S)n2c1[nH]c(=O)c1ccc(Br)cc12
IC50 [1]: 7.7 µM

O=C(Nc1ccccc1Cl)c1sc(=S)n2c1[nH]c(=O)c1ccccc12
IC50 [1]: 20.4 µM

CCc1ccc(NC(=O)c2sc(=S)n3c2[nH]c(=O)c2ccccc23)cc1
IC50 [1]: > 25 µM

COc1ccc(OC)c(NC(=O)c2sc(=S)n3c2[nH]c(=O)c2cc(OC)ccc23)c1
IC50 [1]: > 25 µM

COC(=O)c1ccc2c(=O)[nH]c3c(C(=O)Nc4cccc(Cl)c4[N+](=O)[O-])sc(=S)n3c2c1
IC50 [1]: 3 µM

CCc1ccccc1NC(=O)c1sc(=S)n2c1[nH]c(=O)c1cc(F)c(F)cc12
IC50 [1]: 5.2 µM

Cc1ccccc1C1CCN(c2ccc(NC(=O)c3ccc(Cl)cc3)c(C(=O)O)c2)C1 (stereo unspecified)
IC50 [1]: 12 µM

Cc1ccc(S(=O)(=O)C2=C(O)C(=O)N(Cc3ccc(F)cc3)C2c2ccc(C(C)C)cc2)cc1 (stereo unspecified)
IC50 [1]: 13 µM

COc1ccccc1NC(=O)c1sc(=S)n2c1[nH]c(=O)c1ccccc12
IC50 [1]: > 25 µM

O=C(Nc1ccccc1)c1sc(=S)n2c1[nH]c(=O)c1ccccc12
IC50 [1]: > 25 µM

COc1ccc(OC)c(NC(=O)c2sc(=S)n3c2[nH]c(=O)c2cc(OC)c(OC)cc23)c1
IC50 [1]: > 25 µM

CCc1ccccc1NC(=O)c1sc(=S)n2c1[nH]c(=O)c1ccccc12
IC50 [1]: 14.7 µM

O=C(Nc1cccc(Cl)c1[N+](=O)[O-])c1sc(=S)n2c1[nH]c(=O)c1ccc(Cl)cc12
IC50 [1]: 4.4 µM

COc1ccc(OC)c(NC(=O)c2sc(=S)n3c2[nH]c(=O)c2ccc(Br)cc23)c1
IC50 [1]: 18.8 µM

CCc1ccccc1NC(=O)c1sc(=S)n2c1[nH]c(=O)c1ccc(C(=O)OC)cc12
IC50 [1]: 3.2 µM

Cc1ccc2c(c1)c(=O)[nH]c1c(C(=O)Nc3ccccc3C)sc(=S)n12
IC50 [1]: 21.1 µM | GI50 (TMD8): 24.7 µM | GI50 [2]: 24.7 µM

O=C(Nc1ccc(Cl)cc1)c1sc(=S)n2c1[nH]c(=O)c1ccccc12
IC50 [1]: > 25 µM
